We go through 19 compounds from ChEMBL document CHEMBL1147670, “2,6-disubstituted and 2,6,8-trisubstituted purines as adenosine receptor antagonists” (J Med Chem, 2006).

For test [1], the target named is T1, Adenosine receptor A1 (Homo sapiens, UniProt P30542).
T1 sequence (P30542 whole entry): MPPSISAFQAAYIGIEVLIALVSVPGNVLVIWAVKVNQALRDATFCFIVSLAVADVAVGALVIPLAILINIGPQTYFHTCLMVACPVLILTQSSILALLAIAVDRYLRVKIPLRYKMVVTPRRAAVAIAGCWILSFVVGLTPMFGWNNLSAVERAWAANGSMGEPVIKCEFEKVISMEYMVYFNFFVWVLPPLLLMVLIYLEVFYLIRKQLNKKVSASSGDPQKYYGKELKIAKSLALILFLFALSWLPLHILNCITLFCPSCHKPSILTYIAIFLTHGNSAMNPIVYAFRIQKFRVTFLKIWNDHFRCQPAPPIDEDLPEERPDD
Kind of test: Displacement of [3H]DPCPX from human adenosine A1 receptor expressed in CHO cells. In kind it is cell-based. The gist of the method:
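Competition binding against [³H]DPCPX (K_D 1.6 nM) at human A1 receptors expressed in CHO cells. Ki was derived by nonlinear regression, mean ± SEM, n = 3.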

The target in test [2] is T2, Adenosine receptor A3 (Homo sapiens, UniProt P0DMS8).
T2 sequence (P0DMS8 whole entry): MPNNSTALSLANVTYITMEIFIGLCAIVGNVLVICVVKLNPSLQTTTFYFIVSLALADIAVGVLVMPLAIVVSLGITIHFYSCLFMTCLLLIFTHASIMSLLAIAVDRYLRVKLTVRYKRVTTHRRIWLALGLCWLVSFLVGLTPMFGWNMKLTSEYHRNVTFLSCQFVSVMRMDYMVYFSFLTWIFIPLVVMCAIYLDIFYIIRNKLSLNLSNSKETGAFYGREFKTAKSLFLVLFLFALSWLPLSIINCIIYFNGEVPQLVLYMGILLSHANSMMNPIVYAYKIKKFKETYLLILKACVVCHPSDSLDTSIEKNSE
The experiment in a line: Displacement of [125I]AB-MECA from human adenosine A3 receptor expressed in HEK293 cells. In kind it is cell-based.

Test [3] addresses T3, Adenosine receptor A2a (Homo sapiens, UniProt P29274). The experiment in a line: Displacement of [3H]ZM 241385 from human adenosine A2a receptor expressed in HEK293 cells at 1 uM. In kind it is cell-based. The gist of the method: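 Single-point screen at 1 µM for % displacement of specific [³H]ZM 241385 binding at human A2A receptors in HEK 293 cells, n = 2.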
(In general: Displacement assays read how much labelled ligand stays bound in the presence of the test substance.)

The target of test [4] is T3, Adenosine receptor A2a. Kind of test: Displacement of [3H]ZM 241385 from human adenosine A2a receptor expressed in HEK293 cells. In kind it is cell-based. The gist of the method:
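Radioligand competition using [³H]ZM 241385 (K_D 1.0 nM) at human A2A receptors expressed in HEK 293 cells. Ki was obtained by nonlinear regression, ± SEM, n = 3.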

The target in test [5] is T4, Adenosine receptor A1 (Homo sapiens) (UniProt P30542).
T4 sequence (whole entry): T1 sequence (P30542 whole entry)
Kind of test: Displacement of [3H]DPCPX from human adenosine A1 receptor expressed in CHO cells at 1 uM. In kind it is cell-based. A digest of the protocol:
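Inhibition of specific [³H]DPCPX binding to human A1 receptors in CHO cells by test compound at 1 µM, reported as % displacement, n = 2.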

The target of test [6] is T4, Adenosine receptor A1 (Homo sapiens). The experiment in a line: Activity against human adenosine A1 receptor in CHO cells by increase of forskolin-induced cAMP production at 100 nM. In kind it is functional, cell-based. Particulars: filed as antagonist. The gist of the method: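 Human A1-expressing CHO monolayers were preincubated 30 min at 37 °C with adenosine deaminase (0.8 IU/mL), rolipram and cilostamide (50 µM each) in HEPES/DMEM pH 7.4. Test compound at 100 nM was added for 10 min, then forskolin 10 µM for 15 min, and the reaction was stopped with ice-cold 0.1 M HCl. cAMP was measured by [³H]cAMP competition for PKA. Forskolin alone was set at 100% and CPA 1 µM at 0%. At least three experiments in duplicate.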

For test [7], the target named is Adenosine receptors; A1 & A2a (Homo sapiens) (UniProt P30542+P29274). Kind of test: Selectivity for human adenosine A1 receptor over adenosine A2a receptor. In kind it is protein assay. The gist of the method: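 Ki values from radioligand displacement binding at each receptor. Human A1 expressed in CHO cells with [3H]DPCPX (KD 1.6 nM); human A2A expressed in HEK 293 cells with [3H]ZM 241385 (KD 1.0 nM). Ki from nonlinear regression, mean ± SEM (n = 3); selectivity compares the A1 and A2A Ki values.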

In test [8] the target is T4, Adenosine receptor A1 (Homo sapiens). Kind of test: (§1) Activity against human adenosine A1 receptor in CHO cells assessed by the antagonizing effect of 100 nM CPA on forskolin-induced cAMP production. In kind it is functional, cell-based. A digest of the protocol: (§2)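 Whole-cell cAMP assay in CHO cells expressing human A1 receptor, 2 × 10⁵ cells/well grown overnight as a monolayer. Cells were pretreated 30 min at 37 °C with adenosine deaminase 0.8 IU/mL, rolipram 50 µM and cilostamide 50 µM in HEPES/DMEM pH 7.4. Compound was then given against 100 nM CPA, followed by forskolin 10 µM for 15 min. cAMP was measured by [³H]cAMP/PKA competition. A full concentration-response curve gave K_B.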
(cAMP levels reflect the balance of adenylyl cyclase and phosphodiesterase activity.)

Test [9] deals with T1, Adenosine receptor A1. Described as §1. In kind it is functional, cell-based. A digest of the protocol:
as §2

Each structure is given as a SMILES string. Active and inactive are the calls of the source. The calls are words filed in the database; no cut-off is given here.

T3 sequence (P29274 whole entry): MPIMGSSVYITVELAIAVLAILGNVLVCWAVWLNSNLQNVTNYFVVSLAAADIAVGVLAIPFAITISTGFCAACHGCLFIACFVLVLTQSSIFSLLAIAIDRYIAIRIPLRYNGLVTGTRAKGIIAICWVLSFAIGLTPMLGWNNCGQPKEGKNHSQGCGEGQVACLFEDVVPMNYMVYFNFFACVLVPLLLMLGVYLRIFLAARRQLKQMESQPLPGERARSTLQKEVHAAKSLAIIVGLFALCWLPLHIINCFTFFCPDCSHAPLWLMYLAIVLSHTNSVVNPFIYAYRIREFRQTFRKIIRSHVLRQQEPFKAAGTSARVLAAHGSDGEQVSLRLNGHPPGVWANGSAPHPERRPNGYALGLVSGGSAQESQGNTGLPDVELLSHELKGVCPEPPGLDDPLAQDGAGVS
Chain of Adenosine receptors; A1 & A2a (Homo sapiens) (P29274 whole entry, looked up, one chain of several): as the sequence (P29274 whole entry) above

A word on the Ki: it is the equilibrium dissociation constant of an inhibitor or competing ligand from its target. In test [1], `Cc1ccc(-c2nc(-c3ccccc3)nc3nc(C4CCCCC4)[nH]c23)cc1` registered a Ki of 36 nM.
Take `Cc1ccc(-c2nc(-c3ccc(C)cc3)c3[nH]cnc3n2)cc1`: the Ki amounted to 235 nM in [1] and 9.3 nM in test [2]. In test [3], this compound came in with an Activity of 4%.
`COc1ccc(-c2nc(-c3ccccc3)c3[nH]cnc3n2)cc1`: the inhibition constant (Ki) was 32 nM in [1] and 4 nM in test [2]. In addition, the Activity in test [3] amounted to 47%.
As to `Clc1ccc(-c2nc(-c3ccccc3)c3[nH]cnc3n2)cc1`, the Ki was 27 nM in test [1], 315 nM in test [4] and 94 nM in test [2].
As to `c1ccc(-c2nc(-c3ccccc3)c3[nH]cnc3n2)cc1`, the inhibition constant (Ki) came out at 4.1 nM in test [1], 53 nM in test [4] and 38 nM in test [2].
With `Cn1c(C2CCCCC2)nc2c(-c3ccccc3)nc(-c3ccccc3)nc21`, the Activity came to 0% in test [3] and 24% in test [5].
Consider `CC(C)c1nc2[nH]c(-c3ccccc3)nc(-c3ccccc3)c-2n1`, for which the Ki in [1] was 0.82 nM; in test [4] it was 148 nM; in [2], 9.5 nM. Moreover, in test [6], the Activity entry is “Antagonist”.
In the case of `CCCc1nc2nc(-c3ccccc3)nc(-c3ccccc3)c2[nH]1`, the results for the Ki in [1], in [4] and in [2] were 4.4 nM, 167 nM and 17 nM, respectively.
In the case of `Clc1ccc(-c2nc(-c3ccc(Cl)cc3)c3[nH]cnc3n2)cc1`, the affinity in test [2], expressed as Ki, was 68 nM. Moreover, the figures for the Activity in [3] and in test [5] were 11% and 21%, respectively.
`Clc1ccc(-c2[nH]c(-c3ccccc3)nc3nc(C4CCCCC4)nc2-3)cc1` displayed an Activity in [3] of 24%.
Take `c1ccc(-c2nc(-c3ccccc3)c3nc(C4CCCC4)nc-3[nH]2)cc1`: the Ki is 0.29 nM in test [1], 55 nM in test [4] and 35 nM in test [2]. The Ratio Ki in test [7] was 190. Besides, in test [8], the result was Active.
As to `COc1ccc(-c2[nH]c(-c3ccccc3)nc3nc(C4CCCCC4)nc2-3)cc1`, the Ki in test [1] was determined as 3.7 nM; in test [2] it was 138 nM. Also, in test [3], the Activity came to 27%.
As for `Clc1ccc(-c2nc(-c3ccccc3)nc3nc(C4CCCCC4)[nH]c23)cc1`, the inhibition constant Ki in [1] was found to be 25 nM; in test [2], 243 nM.
The IC50 is the concentration at which inhibition is half-maximal. Read a high IC50 as weaker potency. Regarding `c1ccc(-c2nc(-c3ccccc3)c3nc(C4CCCCC4)nc-3[nH]2)cc1`, the Ki in [1] turned out to be 0.73 nM; in test [4] it was 118 nM; in test [2], 200 nM. This compound showed an IC50 in test [9] of 477 nM.
`Clc1ccc(-c2[nH]c(-c3ccccc3)nc3nc(C4CCCCC4)nc2-3)cc1Cl` returned a Ki in [1] of 37 nM. Further, the Activity in [3] was 20.3%.
As for `COc1ccc(-c2nc(-c3ccc(OC)cc3)c3[nH]cnc3n2)cc1`, the Ki in test [2] is 165 nM. In addition, the Activity stood at 37% in test [3] and 40% in test [5].
With `Cc1ccc(-c2nc(-c3ccccc3)c3[nH]cnc3n2)cc1`, the Ki in test [1] amounted to 4 nM; in [4] it was 289 nM; in [2], 9.4 nM.
The compound `Cc1ccc(-c2[nH]c(-c3ccccc3)nc3nc(C4CCCCC4)nc2-3)cc1` came in with an Activity in [3] of 9%.
As to `c1ccc(-c2nc(-c3ccccc3)c3[nH]c(-c4ccccc4)nc3n2)cc1`, the Ki in test [1] stood at 21 nM; in test [4] it was 66 nM; in [2], 49 nM.
